Measurements published in ChEMBL document CHEMBL2169827, “4-Oxo-1,4-dihydropyridines as selective CB₂ cannabinoid receptor ligands. Part 2: discovery of new agonists endowed with protective effect against experimental colitis” (J Med Chem, 2012).
pEC50, pKi: −log10 of the molar value. Active and inactive are the calls of the source. The rule behind the calls is not given here.

What was measured:
[1] = target: T1, Cannabinoid receptor 2 (Homo sapiens, UniProt P34972); experiment: Displacement of [3H]-CP55940 from human recombinant CB2 receptor expressed in CHO cells membrane by scintillation counting; type: cell membranes
T1 sequence (P34972 whole entry): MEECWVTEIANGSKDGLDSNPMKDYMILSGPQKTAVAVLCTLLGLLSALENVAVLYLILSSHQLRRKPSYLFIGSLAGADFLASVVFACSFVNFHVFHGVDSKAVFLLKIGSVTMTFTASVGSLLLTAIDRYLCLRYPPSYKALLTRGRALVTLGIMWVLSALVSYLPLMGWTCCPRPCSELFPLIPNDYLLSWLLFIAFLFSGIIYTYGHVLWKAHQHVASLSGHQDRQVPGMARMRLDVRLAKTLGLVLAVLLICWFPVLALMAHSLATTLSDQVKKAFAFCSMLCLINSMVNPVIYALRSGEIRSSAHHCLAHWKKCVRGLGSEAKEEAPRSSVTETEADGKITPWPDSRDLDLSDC

[2] = target: T2, Cannabinoid receptor 1 (Homo sapiens, UniProt P21554); experiment: Displacement of [3H]-CP55940 from human recombinant CB1 receptor expressed in CHO cells membrane at 1 uM by scintillation counting; type: cell membranes
T2 sequence (P21554 whole entry): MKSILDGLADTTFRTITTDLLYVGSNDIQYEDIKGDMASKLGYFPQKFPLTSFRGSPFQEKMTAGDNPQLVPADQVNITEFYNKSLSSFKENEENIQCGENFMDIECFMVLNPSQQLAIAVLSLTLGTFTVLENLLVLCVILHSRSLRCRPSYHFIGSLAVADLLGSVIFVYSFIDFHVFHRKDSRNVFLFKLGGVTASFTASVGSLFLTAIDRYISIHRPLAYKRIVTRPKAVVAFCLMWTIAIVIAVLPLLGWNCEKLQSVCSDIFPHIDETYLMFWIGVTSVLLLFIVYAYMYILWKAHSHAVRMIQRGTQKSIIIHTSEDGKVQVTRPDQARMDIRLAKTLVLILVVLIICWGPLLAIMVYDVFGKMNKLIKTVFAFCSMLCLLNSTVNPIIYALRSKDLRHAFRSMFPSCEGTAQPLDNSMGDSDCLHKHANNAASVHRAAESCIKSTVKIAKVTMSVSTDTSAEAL
Method in brief: (§1)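 Competitive radioligand displacement with [3H]-CP-55,940 at human CB1 or CB2; single-point screen at 1 μM, specific displacement recorded.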

[3] = target: T1, Cannabinoid receptor 2; experiment: Displacement of [3H]-CP55940 from human recombinant CB2 receptor expressed in CHO cells membrane at 1 uM by scintillation counting; type: cell membranes; method in brief: as §1
[4] = target: T2, Cannabinoid receptor 1; experiment: Displacement of [3H]-CP55940 from human recombinant CB1 receptor expressed in CHO cells membrane by scintillation counting; type: cell membranes
[5] = target: T1, Cannabinoid receptor 2; experiment: Agonist activity at human recombinant CB2 receptor expressed in CHO cells membrane by [35S]-GTPgammaS assay; type: functional, cell membranes
[6] = test system: Mus musculus; experiment: Anticolitis activity in TNBS-induced C57Bl6 mouse experimental colitis model assessed as reduction colitis macroscopic scores at 10 mg/kg, ip qd dosed 3 days before colitis induction; type: functional; set-up: scale not given: the % may be the effect or the level left; settings: route intraperitoneal
Method in brief: (§2)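 TNBS colitis in mice; test agent given ip once daily at 10 mg/kg; mice killed three days after TNBS and colon inflammation parameters assessed; 10 mice per group, mean ± SEM, compared with TNBS plus vehicle.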

[7] = Fraction unbound in human plasma at 37 degC by equilibrium dialysis method; type: ADME, cell-free
Method in brief: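 Plasma protein binding by equilibrium dialysis at 37 °C; free fraction reported.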

[8] = Permeability from apical to basolateral side in human Caco2 cells at 10 uM incubated for 60 mins; type: ADME, cell-based; settings: Caco-2, read-out: permeability
Method in brief: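 Caco-2 permeability: compound at 10 μM, samples at 0 and 60 min.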

[9] = target: MDR1 (ABCB1, P-glycoprotein) (Homo sapiens, UniProt P08183); experiment: Inhibition of MDR1 expressed in MDCK2 cells at 10 uM by calcein AM accumulation assay; type: cell-based, MDCK-II; settings: dog, MDCK2 cells expressing MDR1, probe calcein AM
MDR1 (ABCB1, P-glycoprotein), sequence (P08183 whole entry): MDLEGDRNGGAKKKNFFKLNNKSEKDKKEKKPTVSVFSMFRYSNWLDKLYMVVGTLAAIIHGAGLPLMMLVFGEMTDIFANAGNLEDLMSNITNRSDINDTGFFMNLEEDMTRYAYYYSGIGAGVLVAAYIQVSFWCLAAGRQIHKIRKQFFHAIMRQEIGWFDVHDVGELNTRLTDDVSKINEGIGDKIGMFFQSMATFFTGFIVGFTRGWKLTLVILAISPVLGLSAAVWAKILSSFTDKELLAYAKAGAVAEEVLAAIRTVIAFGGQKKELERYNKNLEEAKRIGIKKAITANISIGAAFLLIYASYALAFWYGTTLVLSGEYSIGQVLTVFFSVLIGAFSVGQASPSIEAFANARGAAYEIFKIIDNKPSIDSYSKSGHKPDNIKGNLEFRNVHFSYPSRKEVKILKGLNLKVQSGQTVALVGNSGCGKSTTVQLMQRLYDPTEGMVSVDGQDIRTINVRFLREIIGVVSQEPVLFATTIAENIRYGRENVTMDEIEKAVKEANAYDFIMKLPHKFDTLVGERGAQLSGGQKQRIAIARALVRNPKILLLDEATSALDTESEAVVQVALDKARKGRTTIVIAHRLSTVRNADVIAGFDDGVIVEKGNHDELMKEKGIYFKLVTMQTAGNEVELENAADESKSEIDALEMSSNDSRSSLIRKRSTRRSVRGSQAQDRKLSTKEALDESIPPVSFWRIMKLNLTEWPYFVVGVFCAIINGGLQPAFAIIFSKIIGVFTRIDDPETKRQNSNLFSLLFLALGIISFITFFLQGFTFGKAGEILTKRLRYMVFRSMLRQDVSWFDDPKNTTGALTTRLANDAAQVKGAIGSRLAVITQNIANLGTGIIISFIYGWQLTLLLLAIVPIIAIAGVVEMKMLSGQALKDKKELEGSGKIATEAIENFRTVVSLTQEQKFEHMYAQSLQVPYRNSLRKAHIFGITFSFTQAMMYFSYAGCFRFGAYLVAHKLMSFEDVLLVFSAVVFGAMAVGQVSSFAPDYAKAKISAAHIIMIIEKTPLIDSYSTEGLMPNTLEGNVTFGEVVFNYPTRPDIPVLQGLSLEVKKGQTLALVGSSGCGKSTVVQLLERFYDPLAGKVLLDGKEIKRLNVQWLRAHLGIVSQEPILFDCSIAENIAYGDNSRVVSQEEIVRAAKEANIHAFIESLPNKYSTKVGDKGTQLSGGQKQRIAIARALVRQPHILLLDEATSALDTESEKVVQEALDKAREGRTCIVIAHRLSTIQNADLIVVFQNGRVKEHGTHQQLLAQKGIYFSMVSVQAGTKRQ
Method in brief: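 P-gp interaction tested in MDR1-MDCKII cells via cellular uptake of calcein AM.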

[10] = Stability in human liver microsomes assessed as compound remaining at 1 uM incubated for 60 mins; type: ADME, Microsome; settings: read-out: Stability
Method in brief: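 Incubation at 1 μM with human liver microsomes (0.3 mg/mL), 0 and 60 min; percent parent remaining at 60 min.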

[11] = Intrinsic clearance in mouse liver microsomes at 1 uM; type: ADME, Microsome; settings: read-out: CLH
[12] = species: Homo sapiens; experiment: Selectivity index, ratio of Ki for human recombinant CB1 receptor to KI for human recombinant CB2 receptor
Method in brief: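 Ki at hCB1 and hCB2 from [3H]-CP-55,940 competitive displacement; ratio CB1 Ki/CB2 Ki. Ki at CB1 determined only when 1 μM screen gave >60% displacement.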

[13] = test system: Mus musculus; experiment: Anticolitis activity in TNBS-induced C57Bl6 mouse experimental colitis model assessed as reduction colitis histological scores at 10 mg/kg, ip qd dosed 3 days before colitis induction (reference value: 4.9 score); type: functional; settings: route intraperitoneal; method in brief: as §2
[14] = test system: Mus musculus; experiment: Anticolitis activity in TNBS-induced C57Bl6 mouse experimental colitis model assessed as MPO activity at 10 mg/kg, ip qd dosed 3 days before colitis induction (reference value: 73.7%) score); type: functional; settings: route intraperitoneal; method in brief: as §2
[15] = test system: Mus musculus; experiment: Effect on TNFalpha mRNA expression in TNBS-induced C57Bl6 mouse experimental colitis model at 10 mg/kg, ip qd dosed 3 days before colitis induction by real-time PCR method; type: functional, organism-based; set-up: dose 10 mg/kg; method in brief: as §2
[16] = test system: Mus musculus; experiment: Effect on IL-1beta mRNA expression in TNBS-induced C57Bl6 mouse experimental colitis model at 10 mg/kg, ip qd dosed 3 days before colitis induction by real-time PCR method; type: functional, organism-based; set-up: dose 10 mg/kg; method in brief: as §2

Row | Structure (SMILES) | pKi [1] | Activity [2] [%] | Activity [3] [%] | pKi [4] | pEC50 [5] | Activity [6] [%] | further results
1 | COCCCn1cc(C(=O)NC23CC4CC(CC(C4)C2)C3)c(=O)cc1C | < 6.00 | > 60 | > 60 |  |  |  | 
2 | CCCCCn1cc(C(=O)NC23CC4CC(CC(C4)C2)C3)c(=O)c(-c2ccc(C)cc2)c1C | < 6.00 | > 60 | > 60 |  |  |  | 
3 | CCCCCn1cc(C(=O)NC(C)C23CC4CC(CC(C4)C2)C3)c(=O)cc1C(C)(C)C (racemic) | 8.05 | > 60 | > 60 | 6.26 | 7.33 | 60 | 
4 | CCCCCn1cc(C(=O)NC23CC4CC(CC(C4)C2)C3)c(=O)cc1C(C)(C)C |  |  |  |  |  | 19.3 | fraction unbound [7]: 0.01; Papp A→B at 1 h, 10 µM [8]: 9.8 ×10⁻⁶ cm/s; inhibition at 10 µM [9]: 94.5%; remaining at 1 h, 1 µM [10]: 1%; microsomal CLint at 1 µM [11]: > 200 µL/min/mg
5 | COC(Cn1cc(C(=O)NC23CC4CC(CC(C4)C2)C3)c(=O)cc1C)OC | < 6.00 | > 60 | > 60 |  |  |  | 
6 | Cc1cc(=O)c(C(=O)NC23CC4CC(CC(C4)C2)C3)cn1CCC1CCOCC1 | 6.71 | > 60 | > 60 |  |  |  | 
7 | CCCCCn1cc(C(=O)NC23CC4CC(CC(C4)C2)C3)c(=O)c(C2CC2)c1C | 7.87 | > 60 | > 60 | 6.98 | 7.05 |  | 
8 | CCCCCn1cc(C(=O)NC2CCCCC2)c(=O)cc1C | 7.61 | > 60 | > 60 | < 6.00 | 7.30 | 74.9 | Ratio Ki [12]: > 10
9 | CCCCCn1cc(C(=O)Nc2ccccc2)c(=O)cc1C | < 6.00 | > 60 | > 60 |  |  |  | 
10 | CCCCCn1cc(C(=O)Nc2ccccc2)c(=O)cc1C(C)(C)C | 8.04 | > 60 | > 60 | 7.06 | 8.08 |  | 
11 | CCCCCn1cc(C(=O)NC(C)C23CC4CC(CC(C4)C2)C3)c(=O)cc1C (racemic) | 8.19 | > 60 | > 60 | < 6.00 | 7.07 | 74.9 | Ratio Ki [12]: > 10
12 | Cc1cc(=O)c(C(=O)NC23CC4CC(CC(C4)C2)C3)cn1CCCC(F)(F)F | 9.55 | > 60 | > 60 | < 6.00 | 7.76 | 65.1 | Ratio Ki [12]: > 3570
13 | CCCCCn1cc(C(=O)NCC2CC2)c(=O)cc1C(C)(C)C | 7.85 | > 60 | > 60 | 6.75 | 7.56 | 74.9 | Ratio Ki [12]: > 10
14 | CCCCCn1cc(C(=O)NCC23CC4CC(CC(C4)C2)C3)c(=O)cc1C | 7.82 | > 60 | > 60 | < 6.00 | 7.27 | 55.9 | Ratio Ki [12]: > 10
15 | CCCCCn1cc(C(=O)NC23CC4CC(CC(C4)C2)C3)c(=O)c(-c2ccc(CC)cc2)c1C | 7.27 | > 60 | > 60 | < 6.00 | 7.40 |  | 
16 | CCCCCn1cc(C(=O)NC23CC4CC(CC(C4)C2)C3)c(=O)c(-c2cccc(C(C)=O)c2)c1C | < 6.00 | > 60 | > 60 |  |  |  | 
17 | CCCCCn1cc(C(=O)NC23CC4CC(CC(C4)C2)C3)c(=O)c(-c2ccncc2)c1C | 7.44 | > 60 | > 60 | < 6.00 | 6.94 | 61.4 | Activity [13]: 3.1; Activity [14]: 34.1%; Activity [15]: inactive; Activity [16]: inactive; fraction unbound [7]: 0.07; Papp A→B at 1 h, 10 µM [8]: 49.9 ×10⁻⁶ cm/s; inhibition at 10 µM [9]: 33.7%; remaining at 1 h, 1 µM [10]: 1%; microsomal CLint at 1 µM [11]: > 200 µL/min/mg; Ratio Ki [12]: > 10
18 | CCCCCn1cc(C(=O)NC2C3CC4CC(C3)CC2C4)c(=O)cc1C (stereo unspecified) | 9.59 | > 60 | > 60 | < 6.00 | 7.42 | 74.9 | Ratio Ki [12]: > 3850
19 | CCCCCn1cc(C(=O)NC2C3CC4CC(C3)CC2C4)c(=O)cc1C(C)(C)C (stereo unspecified) | 8.02 | > 60 | > 60 | 6.25 | 6.34 | 51.5 | 
20 | CCCCCn1cc(C(=O)NCC2CC2)c(=O)cc1C | < 6.00 | > 60 | > 60 |  |  |  | 
21 | Cc1cc(=O)c(C(=O)NC23CC4CC(CC(C4)C2)C3)cn1CC1CCOCC1 | 7.62 | > 60 | > 60 | < 6.00 | 7.32 | 66.3 | Ratio Ki [12]: > 10
22 | CCCCCn1cc(C(=O)NC(C)C)c(=O)cc1C | < 6.00 | > 60 | > 60 |  |  |  | 
23 | CCCCCn1cc(C(=O)NC23CC4CC(CC(C4)C2)C3)c(=O)c(I)c1C | 7.68 | > 60 | > 60 | 6.71 | 7.92 |  | 
24 | CCCCCn1cc(C(=O)NCC23CC4CC(CC(C4)C2)C3)c(=O)cc1C(C)(C)C | 7.99 | > 60 | > 60 | < 6.00 | 7.31 | 62.2 | 
25 | CCCCCn1cc(C(=O)NN2CCCCC2)c(=O)cc1C | < 6.00 | > 60 | > 60 |  |  |  | 
26 | C/C=C\n1cc(C(=O)NC23CC4CC(CC(C4)C2)C3)c(=O)cc1C | < 6.00 | > 60 | > 60 |  |  |  | 
27 | Cc1cc(=O)c(C(=O)NC23CC4CC(CC(C4)C2)C3)cn1CC1OCCO1 | < 6.00 | > 60 | > 60 |  |  |  | 
28 | CCCCCn1cc(C(=O)NC23CC4CC(CC(C4)C2)C3)c(=O)c(-c2cccc(C#N)c2)c1C | < 6.00 | > 60 | > 60 |  |  |  | 
29 | CCCCCn1cc(C(=O)NC23CC4CC(CC(C4)C2)C3)c(=O)c(-c2ccccc2)c1C | 6.72 | > 60 | > 60 |  |  |  | 
30 | Cc1cc(=O)c(C(=O)NC23CC4CC(CC(C4)C2)C3)cn1CCC1OCCO1 | < 6.00 | > 60 | > 60 |  |  |  | 
